From ChEMBL document CHEMBL1926620, “Aza vinyl sulfones: synthesis and evaluation as antiplasmodial agents” (Bioorg Med Chem, 2011)
pIC50: −log10 of the molar value.

Key:
Plasmodium falciparum = test: Antiplasmodial activity against ring stage Plasmodium falciparum W2 infected in human red blood cells after 48 hrs by flow cytometry; type: functional, organism-based; details: W2, 48 h
Papain = target: T1, Papain (Carica papaya, UniProt P00784); test: Inhibition of papaya papain using Z-Leu-Leu-Arg-AMC as substrate after 30 mins by spectrofluorometry
T1 sequence (P00784 whole entry): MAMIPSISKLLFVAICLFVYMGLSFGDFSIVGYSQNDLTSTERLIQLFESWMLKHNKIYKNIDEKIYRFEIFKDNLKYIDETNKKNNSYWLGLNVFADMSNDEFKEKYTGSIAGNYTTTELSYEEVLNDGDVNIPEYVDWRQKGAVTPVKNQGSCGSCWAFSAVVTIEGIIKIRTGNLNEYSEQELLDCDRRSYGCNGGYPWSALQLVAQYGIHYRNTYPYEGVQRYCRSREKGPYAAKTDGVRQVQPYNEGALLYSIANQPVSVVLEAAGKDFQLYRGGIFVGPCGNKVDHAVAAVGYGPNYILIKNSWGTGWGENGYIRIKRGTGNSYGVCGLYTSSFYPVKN
Procedure, shortened: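 Papain activated in buffer at 5 µg/mL, 10 mM PBS pH 7.4 with 5 mM DTT, 37 °C, inhibitor serial dilutions in DMSO; 30 µM Z-Leu-Leu-Arg-AMC started the reaction (Km 0.4 µM, saturating). Fluorescence (ex 355/em 460 nm) monitored 30 min; E64 positive control; IC50 by non-linear regression of log concentration versus % activity; triplicate.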

[1] = Inhibition of Plasmodium falciparum falcipain-2 using Z-Leu-Arg-AMC as substrate after 10 mins by spectrofluorimetry
Procedure, shortened: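 Enzyme at 1 nM in 100 mM sodium acetate pH 6.0, 5 mM DTT, 0.75% DMSO, 25 °C; preincubated 10 min with serial 1:5 compound dilutions (50 µM down to 0.65 nM), then 25 µM Z-Leu-Arg-AMC added; fluorescence read immediately. IC50 from percent inhibition versus no-inhibitor controls.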

Structure (SMILES): CC(C)C[C@H](NC(=O)N1CCOCC1)C(=O)NNC(=O)/C=C/S(=O)(=O)c1ccccc1
- pIC50 (Plasmodium falciparum): < 5.00
- pIC50 (Papain): < 4.30

Structure (SMILES): O=C(N[C@@H](Cc1ccccc1)C(=O)NN(CCc1ccccc1)C(=O)/C=C/S(=O)(=O)c1ccccc1)OCc1ccccc1
- pIC50 (Plasmodium falciparum): 5.05
- pIC50 (Papain): < 4.30

Structure (SMILES): CC(C)C[C@H](NC(=O)OC(C)(C)C)C(=O)NN(CCc1ccccc1)C(=O)/C=C/S(C)(=O)=O
- pIC50 [1]: < 4.30
- pIC50 (Plasmodium falciparum): 4.33

Structure (SMILES): CC(C)C[C@H](NC(=O)OC(C)(C)C)C(=O)NN(Cc1ccccc1)C(=O)/C=C/S(=O)(=O)c1ccccc1
- pIC50 [1]: < 4.30
- pIC50 (Plasmodium falciparum): < 4.30

Structure (SMILES): CC(C)C[C@H](NC(=O)[C@H]1O[C@@H]1C(=O)O)C(=O)NCCCCN=C(N)N [E-64]
- pIC50 [1]: 6.96
- pIC50 (Papain): 8.70

Structure (SMILES): CC(C)C[C@H](NC(=O)OC(C)(C)C)C(=O)NN(CCc1ccccc1)C(=O)/C=C/S(=O)(=O)c1ccccc1
- pIC50 [1]: < 4.30
- pIC50 (Plasmodium falciparum): 4.81

Structure (SMILES): CC(C)C[C@H](NC(=O)OC(C)(C)C)C(=O)NNC(=O)/C=C/S(=O)(=O)c1ccccc1
- pIC50 (Plasmodium falciparum): 4.47

Structure (SMILES): O=C(CNC(=O)OCc1ccccc1)NN(CCc1ccccc1)C(=O)/C=C/S(=O)(=O)c1ccccc1
- pIC50 (Plasmodium falciparum): < 5.00
- pIC50 (Papain): < 4.30

Structure (SMILES): CC(C)C[C@H](NC(=O)N1CCOCC1)C(=O)NN(CCc1ccccc1)C(=O)/C=C/S(=O)(=O)c1ccccc1
- pIC50 (Plasmodium falciparum): 5.47
- pIC50 (Papain): < 4.30

Structure (SMILES): CC(C)C[C@H](NC(=O)OC(C)(C)C)C(=O)NNC(=O)/C=C/S(C)(=O)=O
- pIC50 (Plasmodium falciparum): 4.47

Structure (SMILES): COc1c(N[C@@H](CC(C)C)C(=O)NN(CCc2ccccc2)C(=O)/C=C/S(=O)(=O)c2ccccc2)c(=O)c1=O
- pIC50 [1]: < 4.30
- pIC50 (Plasmodium falciparum): < 5.00

Structure (SMILES): COc1c(N[C@@H](CC(C)C)C(=O)NN(Cc2ccccc2)C(=O)/C=C/S(=O)(=O)c2ccccc2)c(=O)c1=O
- pIC50 [1]: < 4.30
- pIC50 (Plasmodium falciparum): 6.02

Structure (SMILES): CCCCOc1c(N[C@@H](CC(C)C)C(=O)NN(CCc2ccccc2)C(=O)/C=C/S(=O)(=O)c2ccccc2)c(=O)c1=O
- pIC50 [1]: < 4.30
- pIC50 (Plasmodium falciparum): 5.35

Structure (SMILES): CCCCOc1c(N[C@@H](CC(C)C)C(=O)NNC(=O)/C=C/S(=O)(=O)c2ccccc2)c(=O)c1=O
- pIC50 [1]: < 4.30
- pIC50 (Plasmodium falciparum): 5.59

Structure (SMILES): COc1c(N[C@@H](CC(C)C)C(=O)NN(Cc2ccccc2)C(=O)/C=C/S(C)(=O)=O)c(=O)c1=O
- pIC50 [1]: < 4.30
- pIC50 (Plasmodium falciparum): < 5.00

Structure (SMILES): CC(C)C[C@H](NC(=O)OCc1ccccc1)C(=O)NN(CCc1ccccc1)C(=O)/C=C/S(=O)(=O)c1ccccc1
- pIC50 (Plasmodium falciparum): < 5.00
- pIC50 (Papain): < 4.30

Structure (SMILES): COc1c(N[C@@H](CC(C)C)C(=O)NNC(=O)/C=C/S(C)(=O)=O)c(=O)c1=O
- pIC50 [1]: < 4.30
- pIC50 (Plasmodium falciparum): 5.64

Structure (SMILES): CCCCOc1c(N[C@@H](CC(C)C)C(=O)NN(Cc2ccccc2)C(=O)/C=C/S(=O)(=O)c2ccccc2)c(=O)c1=O
- pIC50 [1]: < 4.30
- pIC50 (Plasmodium falciparum): 5.92

Structure (SMILES): CC(C)C[C@H](NC(=O)OC(C)(C)C)C(=O)NN(Cc1ccccc1)C(=O)/C=C/S(C)(=O)=O
- pIC50 [1]: < 4.30
- pIC50 (Plasmodium falciparum): 4.67

Structure (SMILES): COc1c(N[C@@H](CC(C)C)C(=O)NN(CCc2ccccc2)C(=O)/C=C/S(C)(=O)=O)c(=O)c1=O
- pIC50 [1]: < 4.30
- pIC50 (Plasmodium falciparum): 5.60

Structure (SMILES): COc1c(N[C@@H](CC(C)C)C(=O)NNC(=O)/C=C/S(=O)(=O)c2ccccc2)c(=O)c1=O
- pIC50 [1]: < 4.30
- pIC50 (Plasmodium falciparum): 5.46
